Legend:
Format in all cases: functional
Candida albicans [1] = assay: Antifungal activity against Candida albicans ATCC 10231 assessed as inhibition of fungal growth at 12.5 uM after 24 hrs by microplate analysis; settings: ATCC 10231, 24 h
Summary of the method: (§1)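 Broth microdilution in RPMI-1640. Peptide DMSO stocks were diluted to final concentrations of 200–3.125, with DMSO ≤2%. Inoculum was 1–5×10³ CFU/mL from Sabouraud-chloramphenicol agar cultures (24 h, 35 °C). Plates were held in a moist, dark chamber at 35 °C: 24 h for C. albicans, 48 h for C. neoformans.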

Cryptococcus neoformans [2] = assay: Antifungal activity against Cryptococcus neoformans ATCC 32264 assessed as inhibition of fungal growth at 6.25 uM after 48 hrs by microplate analysis; settings: ATCC 32264, 48 h; summary of the method: as §1
Candida albicans [3] = assay: Antifungal activity against Candida albicans ATCC 10231 assessed as inhibition of fungal growth at 6.25 uM after 24 hrs by microplate analysis; settings: ATCC 10231, 24 h; summary of the method: as §1
Candida albicans [4] = assay: Antifungal activity against Candida albicans ATCC 10231 assessed as inhibition of fungal growth at 100 uM after 24 hrs by microplate analysis; settings: ATCC 10231, 24 h; summary of the method: as §1
Cryptococcus neoformans [5] = assay: Antifungal activity against Cryptococcus neoformans ATCC 32264 assessed as inhibition of fungal growth at 25 uM after 48 hrs by microplate analysis; settings: ATCC 32264, 48 h; summary of the method: as §1
Cryptococcus neoformans [6] = assay: Antifungal activity against Cryptococcus neoformans ATCC 32264 assessed as inhibition of fungal growth at 200 uM after 48 hrs by microplate analysis; settings: ATCC 32264, 48 h; summary of the method: as §1
Candida albicans [7] = assay: Antifungal activity against Candida albicans ATCC 10231 assessed as inhibition of fungal growth at 200 uM after 24 hrs by microplate analysis; settings: ATCC 10231, 24 h; summary of the method: as §1
Candida albicans [8] = assay: Antifungal activity against Candida albicans ATCC 10231 assessed as inhibition of fungal growth at 50 uM after 24 hrs by microplate analysis; settings: ATCC 10231, 24 h; summary of the method: as §1
Candida albicans [9] = assay: Antifungal activity against Candida albicans ATCC 10231 assessed as inhibition of fungal growth at 25 uM after 24 hrs by microplate analysis; settings: ATCC 10231, 24 h; summary of the method: as §1
Cryptococcus neoformans [10] = assay: Antifungal activity against Cryptococcus neoformans ATCC 32264 assessed as inhibition of fungal growth at 100 uM after 48 hrs by microplate analysis; settings: ATCC 32264, 48 h; summary of the method: as §1
Cryptococcus neoformans [11] = assay: Antifungal activity against Cryptococcus neoformans ATCC 32264 assessed as inhibition of fungal growth at 12.5 uM after 48 hrs by microplate analysis; settings: ATCC 32264, 48 h; summary of the method: as §1
Cryptococcus neoformans [12] = assay: Antifungal activity against Cryptococcus neoformans ATCC 32264 assessed as inhibition of fungal growth at 50 uM after 48 hrs by microplate analysis; settings: ATCC 32264, 48 h; summary of the method: as §1

Compound | inhibition at 12.5 µM (Candida albicans [1]) [%] | inhibition at 6.25 µM (Cryptococcus neoformans [2]) [%] | inhibition at 6.25 µM (Candida albicans [3]) [%] | inhibition at 100 µM (Candida albicans [4]) [%] | inhibition at 25 µM (Cryptococcus neoformans [5]) [%] | inhibition at 200 µM (Cryptococcus neoformans [6]) [%] | inhibition at 200 µM (Candida albicans [7]) [%] | inhibition at 50 µM (Candida albicans [8]) [%] | inhibition at 25 µM (Candida albicans [9]) [%] | inhibition at 100 µM (Cryptococcus neoformans [10]) [%] | inhibition at 12.5 µM (Cryptococcus neoformans [11]) [%] | inhibition at 50 µM (Cryptococcus neoformans [12]) [%]
CC[C@H](C)[C@H](NC(=O)[C@H](CCCCN)NC(=O)[C@@H](NC(=O)[C@H](CCC(N)=O)NC(=O)[C@H](CCCNC(=N)N)NC(=O)[C@H](Cc1c[nH]c2ccccc12)NC(=O)[C@H](CCCNC(=N)N)NC(=O)[C@H](Cc1ccccc1)NC(=O)[C@@H](N)Cc1cnc[nH]1)[C@@H](C)CC)C(=O)N[C@@H](Cc1c[nH]c2ccccc12)C(=O)N[C@@H](Cc1ccccc1)C(=O)N[C@@H](CCC(N)=O)C(=O)N[C@@H](CC(N)=O)C(=O)N[C@@H](CCCNC(=N)N)C(=O)N[C@@H](CCCNC(=N)N)C(=O)N[C@@H](CC[S+](C)[O-])C(=O)N[C@@H](CCCCN)C(=O)N[C@@H](Cc1c[nH]c2ccccc12)C(=O)N[C@@H](CCCCN)C(=O)N[C@@H](CCCCN)C(N)=O (some centres undefined) | 3.95 | 95.1 | 2.9 | 100 | 100 | 100 | 100 | 93.7 | 5.96 | 100 | 99.3 | 100
N=C(N)NCCC[C@H](NC(=O)CNC(=O)[C@@H](N)Cc1ccc(O)cc1)C(=O)N[C@@H](CCCCN)C(=O)N[C@@H](CCCCN)C(=O)N[C@@H](CCCNC(=N)N)C(=O)N[C@@H](CCCNC(=N)N)C(=O)N[C@@H](CCC(N)=O)C(=O)N[C@@H](CCCNC(=N)N)C(=O)N[C@@H](CCCNC(=N)N)C(=O)N[C@@H](CCCNC(=N)N)C(=O)N[C@@H](CS)C(N)=O | 6.12 | 0 | 4.97 | 99.1 | 1.75 | 100 | 99.1 | 6.75 | 6.71 | 100 | 0 | 61.3
C[C@@H]1[C@H](O)[C@@H](C)/C=C/C=C/C=C/C=C/C=C/C=C/C=C/[C@H](O[C@@H]2O[C@H](C)[C@@H](O)[C@H](N)[C@@H]2O)C[C@@H]2O[C@](O)(C[C@@H](O)C[C@@H](O)[C@H](O)CC[C@@H](O)C[C@@H](O)CC(=O)O[C@H]1C)C[C@H](O)[C@H]2C(=O)O [AMPHOTERICIN B] | 100 | 100 | 100 | 100 | 100 | 100 | 100 | 100 | 100 | 100 | 100 | 100
CC(=O)N1CCN(c2ccc(OCC3COC(Cn4ccnc4)(c4ccc(Cl)cc4Cl)O3)cc2)CC1 (centres undefined) [KETOCONAZOLE] | 100 | 100 | 100 | 100 | 100 | 100 | 100 | 100 | 100 | 100 | 100 | 100
H-KQIKIWFQNKKMKWKK-NH2 [KQIKIWFQNKKMKWKK-NH2] | 5.97 | 64.5 | 3.24 | 100 | 98.5 | 100 | 100 | 100 | 8.41 | 100 | 72 | 100
H-RQIRIWFQNRRMRWRR-NH2 | 4.38 | 43.3 | 3.71 | 100 | 81.7 | 100 | 100 | 98.9 | 6.16 | 100 | 77.5 | 100
H-RWWKWWWWWRRWKWKK-NH2 | 14.8 | 22.6 | 8.72 | 99.1 | 44.2 | 100 | 100 | 95.8 | 30.9 | 90 | 31.5 | 77.5

From ChEMBL document CHEMBL1649370, “Penetratin analogues acting as antifungal agents” (2011)
